Most compounds without a hit are left out; they make up all but 2.3% or so of the library.
Glyco luc inh = N-linked glycosylation inhibition | D54 ERlucT glycosylation luciferase reporter, 24 h; percent of 100 nM tunicamycin response | reporter increase, % at 12.5 µM | actives 0.23% (n = 360,000);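 active = mean luciferase reporter signal, scaled so untreated is 0 and the glycosylation-blocking control 100, at or above a set limit in every replicate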;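 also: luciferase carries N-glycosylation sites so blocking glycosylation raises the light; 0% = median of neutral control wells and 100% = median of 100 nM tunicamycin wells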
PfHsp90 set2 = inhibits growth of yeast expressing Plasmodium falciparum Hsp90; S. cerevisiae expressing PfHsp90, BacTiter-Glo ATP, 48 h; yeast lacking PDR1 and PDR3 efflux regulators; inhibition, % at 9.4 µM; actives 0.32% (n = 310,000); AID 504621;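 active = every replicate shows inhibition above about 80%, whatever the replicate mean, limit read from the data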;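 also: 0% = DMSO neutral controls and 100% = 20 µM radicicol positive controls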
Env fusion inh = blocks HIV Env-driven cell-cell fusion; AID 651610; actives 1.1% (n = 360,000); inhibition, % at 12.3 µM; HeLa-JRFL Env/CEM21 cell fusion, luciferase;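 active = mean replicate inhibition score of at least 50 and every replicate individually at or above 50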;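 also: 0% = plate neutral controls and 100% = maraviroc near 300 nM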
Rtt109 Vps75 = inhibitors of Candida albicans Rtt109/Vps75 histone acetyltransferase | Q5AAJ8 | purified Rtt109/Vps75, ThioGlo CoA-SH fluorescence, 4 h | inhibition, % at 34.9 µM | actives 0.16% (n = 330,000);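 active = inhibition of at least 50% in every replicate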
Target sequence (Q5AAJ8 whole entry, looked up): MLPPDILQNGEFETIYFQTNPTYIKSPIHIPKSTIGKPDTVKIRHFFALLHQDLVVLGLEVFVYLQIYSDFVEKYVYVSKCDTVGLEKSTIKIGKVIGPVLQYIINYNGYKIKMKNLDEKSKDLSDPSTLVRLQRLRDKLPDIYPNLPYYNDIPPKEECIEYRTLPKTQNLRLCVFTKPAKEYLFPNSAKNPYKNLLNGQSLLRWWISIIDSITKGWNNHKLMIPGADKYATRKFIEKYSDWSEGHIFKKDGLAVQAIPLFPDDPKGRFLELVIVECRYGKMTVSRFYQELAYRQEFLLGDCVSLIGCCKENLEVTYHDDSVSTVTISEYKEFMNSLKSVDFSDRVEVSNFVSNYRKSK
PAX8 inh HTS = PAX8 transcriptional activity inhibition | actives 1.2% (n = 360,000) | inhibition, % at 12.6 µM | RMG-I TPO-luciferase reporter, SteadyGlo, 24 h | AID 652154;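 active = mean replicate inhibition at least 60% with every replicate also reaching 60%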;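 also: luciferase light reporting Pax8 driven TPO promoter activity; plate controls were median of neutral control wells for no effect and mitoxantrone controls for full effect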
Arr AP2 block = human beta-arrestin and AP2 interaction inhibition; FITC-arrestin peptide / GST-AP2 beads, flow cytometry; AP2 beta2 appendage carries R879A mutation; AID 504490; inhibition, % at 10 µM; actives 0.31% (n = 340,000);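 active = inhibition above a set limit, near 3 SD of compounds lacking own fluorescence, cut at about 54% in these data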;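 also: plate controls were DMSO wells for no effect and 5 µM unlabelled arrestin peptide for full effect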
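system = GST-tagged AP2 beta2-adaptin appendage (R879A) on 4 µm glutathione beads | reagent = FITC-labelled arrestin peptide probe, 50 nM final | schedule = compound with beads 12 min RT, then probe 1 h RT | signal = HyperCyt-sampled flow cytometry, FL1 channel, ex 488/em 535 nm | read-out = percent response from loss of bead-bound FITC fluorescence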
* hit, by the source's call; / = no result given; ! = not confirmed by another sample; [ ] = remark or other dose.

SMILES	Glyco luc inh	PfHsp90 set2	Env fusion inh	Rtt109 Vps75	PAX8 inh HTS	Arr AP2 block
O=C(NCc1ccccc1)c1onc(CSc2ccc(F)cc2)c1C(=O)NCc1ccccc1	-3	-2	-4	2	3	2
C[C@H]1O[C@@H](O[C@H]2[C@@H](O)C[C@H](O[C@H]3[C@@H](O)C[C@H](O[C@H]4CC[C@@]5(C)[C@H](CC[C@@H]6[C@@H]5C[C@@H](O)[C@]5(C)[C@@H](C7=CC(=O)OC7)CC[C@]65O)C4)O[C@@H]3C)O[C@@H]2C)C[C@H](O)[C@@H]1O	-20	4	86*	2	109*	2
C[C@H](CO)N1C[C@H](C)[C@H](CN(C)Cc2ccccn2)Oc2ncc(-c3ccccc3)cc2C1=O	/	/	-8[16.7 µM]	/	18	/
Cc1ccc2cc(C#N)c(NCCNC(=O)C3CC3)nc2c1C	-2	3	113*	-25	18	-4
COc1ccc(Nc2c3ccccc3nc3ccccc23)cc1	42*	38	1	3	17	-5
C[C@@H]1CN([C@@H](C)CO)C(=O)c2cc(-c3ccc(F)cc3)cnc2O[C@H]1CN(C)Cc1ccc(F)cc1	/	/	19[16.7 µM]	/	/	/
CC(/C=C1\SC(=S)N(CCC(=O)Nc2ccc(O)cc2)C1=O)=C\c1ccccc1	-2	-19	7	5	74*	-17
CCCC1=Nc2cc(C(=O)NCCCOCC)ccc2Sc2ccccc21	4	-29	63	3	99*	-6
Cc1noc(C)c1NC(=O)Nc1ccc2c(c1)C(=O)N([C@@H](C)CO)C[C@@H](C)[C@@H](CN(C)C(=O)NC1CCCCC1)OCCCC[C@@H](C)O2	/	/	20[16.7 µM]	/	4	/
COCC(=O)Nc1ccc2c(c1)[C@@H]1C[C@H](CC(=O)NC3CCCCC3)O[C@H](CO)[C@@H]1O2	/	/	-4[16.7 µM]	/	-10	/
COc1ccccc1CN(C)C(C)C(=O)Nc1cccc(C(C)=O)c1 (stereo not drawn)	-3	-22	-2	4	-4	10
C[C@@H]1CN([C@H](C)CO)C(=O)c2c(c3ccccc3n2C)-c2ccccc2CO[C@@H]1CN(C)C	/	/	-4[16.7 µM]	/	88*	/
CC(C)[C@H](NC(=O)c1ccco1)C(=O)NC12CC3CC(CC(C3)C1)C2	1	-6	58*	3	0	23
COc1ccc2ncn(-c3ccccc3)c2c1	-9	-1	68*	-4	/	0
C[C@@H]1CN([C@H](C)CO)S(=O)(=O)c2ccc(-c3ccc(C#N)cc3)cc2O[C@H]1CN(C)Cc1cccc(F)c1	/	/	24[16.7 µM]	/	45	/
O=C(O)COCC(=O)N1CCN(c2cc(C(F)(F)F)nc3ccccc23)CC1	1	-6	-22	-3	11	-10
CC(=O)c1cccc(NC(=O)Nc2cnn(Cc3ccc(Cl)cc3Cl)c2)c1	-1	/	64*	-5	/	10
CN1CCn2cnc(C(=O)N3CCN(c4ccccc4)CC3)c2C1=O	0	/	3	/	-5	/
CC(=O)Nc1ccc(C(=O)OCC(=O)NC(=O)NCc2ccccc2)cc1	1	/	71*	/	-13	/
Cc1ccc(C(=O)Nc2cc(S(=O)(=O)N3CCOCC3)ccc2N2CCCC2)cc1	45*	-31	/	1	14	-26
COc1ccccc1OC(=O)CCN1c2ccccc2Sc2ccccc21	-1	-4	/	14	-13	15
CC(=O)N(C)C[C@H]1Oc2cc(Br)ccc2S(=O)(=O)N([C@@H](C)CO)C[C@H]1C	/	/	-4[16.7 µM]	/	/	/
COc1ccccc1S(=O)(=O)N(C)C[C@H]1Oc2cc(C#CCC3CCCC3)ccc2S(=O)(=O)N([C@H](C)CO)C[C@H]1C	-3	/	17	/	84*!	/

Assay outcomes as filed in PubChem BioAssay.
